Results from ChEMBL document CHEMBL4028911, “Discovery of a Small-Molecule Bromodomain-Containing Protein 4 (BRD4) Inhibitor That Induces AMP-Activated Protein Kinase-Modulated Autophagy-Associated Cell Death in Breast Cancer” (J Med Chem, 2017).
Active and inactive are the calls of the source. No cut-off for these calls is given here.

Legend:
[1] = target: T1, Bromodomain-containing protein 4 (Homo sapiens, UniProt O60885); assay: Inhibition of BRD4 in human MCF7 cells assessed as reduction in ATG13 protein expression at 1.5 uM up to 36 hrs by Western blot analysis; type: cell-based
Procedure, shortened: (§1)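 MCF-7 (1.5 μM) or MDA-MB-231 (3 μM) cells treated for indicated times. Adherent and floating cells lysed in RIPA with 1 mM PMSF. Equal protein run on 10-15% SDS-PAGE, blotted to PVDF, blocked in milk or BSA, HRP/ECL detection. β-actin loading control.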

[2] = target: T1, Bromodomain-containing protein 4; assay: Inhibition of BRD4 in human MCF7 cells assessed as downregulation of AKT phosphorylation at thr308 at 1.5 uM measured up to 36 hrs by Western blot analysis; type: cell-based; procedure, shortened: as §1
MCF7 [3] = assay: Induction of autophagy in human MCF7 cells assessed as downregulation of p62/SQSTM1 expression at 1.5 uM measured up to 36 hrs by Western blot analysis; type: functional, cell-based
Procedure, shortened: (§2)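 MCF-7 (1.5 µM) or MDA-MB-231 (3 µM) cells treated for indicated times. Adherent and floating cells lysed in RIPA with 1 mM PMSF, 4°C for 1 h. Equal protein run on 10-15% SDS-PAGE, transferred to PVDF, blocked with milk or BSA, probed with primary then HRP secondary antibodies, ECL detection; β-actin as loading control.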

MCF7 [4] = assay: Antiproliferative activity against human MCF7 cells after 24 hrs by MTT assay; type: functional, cell-based; conditions: MCF7, 24 h
MDA-MB-468 [5] = assay: Induction of autophagy in human MDA-MB-468 cells assessed as increase in LC3-2 expression expression measured up to 48 hrs by Western blot analysis; type: functional, cell-based
MDA-MB-468 [6] = assay: Induction of autophagy in human MDA-MB-468 cells assessed as upregulation of beclin1 expression measured up to 48 hrs by Western blot analysis; type: functional, cell-based
MDA-MB-231 [7] = assay: Effect on mTOR expression in human MDA-MB-231 cells at 3 uM measured up to 36 hrs by Western blot analysis; type: ADME, cell-based; conditions: mda-mb-231, 36 h; procedure, shortened: as §2
MCF7 [8] = assay: Induction of autophagy in human MCF7 cells assessed as cytoplasmic vacuolization at 1.5 uM by electron microscopy; type: functional, cell-based
Procedure, shortened: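 MCF-7 (1.5 µM) or MDA-MB-231 (3 µM) cells treated for indicated times. Cytoplasmic vacuoles examined by transmission electron microscopy.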

MDA-MB-231 [9] = assay: Induction of autophagy in human MDA-MB-231 cells assessed as increase in LC3B puncta at 3 uM after 24 hrs by DAPI-staining based immunocytochemistry; type: functional, cell-based
Procedure, shortened: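 MDA-MB-231 cells treated with 3 μM for 24 h. Blocked in PBS with 1.5% goat serum, anti-LC3B (1:200 in PBS/1% BSA) overnight at 4 °C, then FITC secondary 1 h at room temperature. DAPI counterstain; LC3B puncta scored by fluorescence microscopy.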

Mus musculus = assay: Toxicity in BALB/c mouse xenografted with human MCF7 cells assessed as effect on body weight at 25 to 100 mg/kg, ig administered once a day for 24 days measured every 3 days; type: organism-based; conditions: in vivo, po
Procedure, shortened: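 Female BALB/c nude mice (6-8 weeks, 20-22 g) with subcutaneous MCF-7 or MDA-MB-231 xenografts (5×10^6 cells). At 100 mm3, given 25, 50 or 100 mg/kg intragastrically once daily, or vehicle, for 24 or 27 days. Body weight recorded every 3 days. MCF-7 n=7, MDA-MB-231 n=6 per group.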

MDA-MB-231 [10] = assay: Antitumor activity against human MDA-MB-231 cells xenografted in nude BALB/c mouse assessed as reduction in tumor weight at 25 to 100 mg/kg, ig administered once a day for […] measured every 3 days relative to control; type: functional, organism-based
Procedure, shortened: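 Female BALB/c nude mice, 6-8 weeks, 20-22 g, injected subcutaneously with 5×10^6 MCF-7 or MDA-MB-231 cells. At 100 mm³ tumor volume (V = L×W²/2), split into four groups: 25, 50 or 100 mg/kg intragastric once daily for 24 or 27 days, or vehicle. Tumor volume and body weight measured every 3 days; tumors excised and weighed at end. MCF-7 n=7, MDA-MB-231 n=6 per group.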

[11] = target: Bromodomain-containing protein 2 (Homo sapiens, UniProt P25440); assay: Inhibition of recombinant human N-terminal GST-tagged BRD2 bromodomain-2 (339 to 459 residues) expressed in Escherichia coli expression system after 120 mins by TR-FRET assay
Procedure, shortened: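 TR-FRET bromodomain binding. Recombinant BRD domain, BET ligand and test agent in 20 μl assay buffer with 1% DMSO final. Incubated 120 min at room temperature. Blank lacks BET ligand.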

[12] = target: T1, Bromodomain-containing protein 4; assay: Inhibition of BRD4 in human MDA-MB-231 cells assessed as downregulation of AKT phosphorylation at ser473 at 3 uM measured up to 36 hrs by Western blot analysis; type: cell-based; procedure, shortened: as §1
MCF7 [13] = assay: Induction of autophagy in human MCF7 cells assessed as assessed as cytoplasmic vacuolization; type: functional, cell-based
[14] = target: T1, Bromodomain-containing protein 4; assay: Inhibition of BRD4 in human MCF7 cells assessed as increase in ULK1 phosphorylation at ser317 at 1.5 uM up to 36 hrs by Western blot analysis; type: cell-based; procedure, shortened: as §1

Sequence of Bromodomain-containing protein 2 (P25440 whole entry, the tested form may be a part): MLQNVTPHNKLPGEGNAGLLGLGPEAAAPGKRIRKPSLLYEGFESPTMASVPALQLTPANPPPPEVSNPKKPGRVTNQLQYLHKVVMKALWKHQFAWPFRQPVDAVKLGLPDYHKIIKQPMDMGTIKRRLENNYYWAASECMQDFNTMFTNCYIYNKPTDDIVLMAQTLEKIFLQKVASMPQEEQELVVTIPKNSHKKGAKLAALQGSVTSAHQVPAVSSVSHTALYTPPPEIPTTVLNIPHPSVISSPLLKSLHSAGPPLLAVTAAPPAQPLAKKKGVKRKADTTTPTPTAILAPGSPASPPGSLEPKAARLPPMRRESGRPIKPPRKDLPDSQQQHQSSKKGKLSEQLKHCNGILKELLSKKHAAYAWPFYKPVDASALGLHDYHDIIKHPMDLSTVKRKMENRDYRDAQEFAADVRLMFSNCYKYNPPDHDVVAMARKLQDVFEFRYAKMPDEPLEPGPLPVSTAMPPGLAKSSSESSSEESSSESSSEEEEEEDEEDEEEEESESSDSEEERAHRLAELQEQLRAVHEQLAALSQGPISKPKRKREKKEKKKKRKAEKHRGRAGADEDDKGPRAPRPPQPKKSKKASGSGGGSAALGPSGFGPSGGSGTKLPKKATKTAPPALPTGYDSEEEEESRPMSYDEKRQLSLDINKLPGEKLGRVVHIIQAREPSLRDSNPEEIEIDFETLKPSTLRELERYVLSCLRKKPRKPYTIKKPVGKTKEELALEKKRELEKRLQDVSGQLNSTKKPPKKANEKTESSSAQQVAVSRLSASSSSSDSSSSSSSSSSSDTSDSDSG

Cc1cc(-c2nc3sc4c(c3c(=O)[nH]2)CCN(C)C4)cc(C)c1O
inhibition [1]: Active
inhibition [2]: Active
Activity (MCF7 [3]): Active
IC50 (MCF7 [4]): 1620 nM
Activity (MDA-MB-468 [5]): Active
Activity (MDA-MB-468 [6]): inactive
Activity (MDA-MB-231 [7]): Non-Toxic
Activity (MCF7 [8]): Active
Activity (MDA-MB-231 [9]): Active
Activity (Mus musculus): Non-Toxic
Activity (MDA-MB-231 [10]): Active
IC50 [11]: > 100000 nM
inhibition [12]: Active
Activity (MCF7 [13]): Active
inhibition [14]: Active
